Laboratory results published in ChEMBL document CHEMBL1131582, “New substituted 1,4-benzoxazine derivatives with potential intracellular calcium activity” (J Med Chem, 1998).

Legend:
Format in all cases: functional
Oryctolagus cuniculus [1] = organism: Oryctolagus cuniculus; test: Inhibition of contraction induced by caffeine on rabbit renal artery; parameters: concentration or dose not given beside the values
In short: (§1)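 Male New Zealand White rabbit left renal artery rings (2.5–3 mm) in Krebs' solution at 37 °C, gassed 95% O2/5% CO2, 3 g preload, 90 min equilibration, isometric tension. Three matched control contractions to caffeine 10 mM, then caffeine contractions repeated at 20 min with each rising test concentration until maximal inhibition. IC50 by linear regression; five to nine preparations.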

Oryctolagus cuniculus [2] = organism: Oryctolagus cuniculus; test: Concentration which inhibits 50% of contraction induced by caffeine on rabbit renal artery; in short: as §1
Oryctolagus cuniculus [3] = organism: Oryctolagus cuniculus; test: Concentration which inhibits 50% of contraction induced by phenylephrine on rabbit renal artery
In short: (§2)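 Endothelium-denuded arterial rings, with denudation confirmed by no acetylcholine (1 μM) relaxation of tissue precontracted with phenylephrine 0.1 μM. After reproducible 40 mM K+ responses, sustained tonic contraction to K+ 40 mM or phenylephrine 5 μM. Test compound added cumulatively until maximal relaxation.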

Oryctolagus cuniculus [4] = organism: Oryctolagus cuniculus; test: Concentration which inhibits 50% of contraction induced by potassium on rabbit renal artery; in short: as §2
Oryctolagus cuniculus [5] = organism: Oryctolagus cuniculus; test: 50% inhibition of contraction induced by potassium on rabbit renal artery; in short: as §2
Oryctolagus cuniculus [6] = organism: Oryctolagus cuniculus; test: Inhibitory selectivity for Phenylephrine (PE) and Potassium (K+) induced contraction on rabbit renal artery
Oryctolagus cuniculus [7] = organism: Oryctolagus cuniculus; test: Inhibition of contraction induced by phenylephrine on rabbit renal artery; in short: as §2
Oryctolagus cuniculus [8] = organism: Oryctolagus cuniculus; test: Inhibition of contraction induced by potassium on rabbit renal artery; in short: as §2

IC50 (Oryctolagus cuniculus [2]) | IC50 (Oryctolagus cuniculus [3]) | IC50 (Oryctolagus cuniculus [4]) | IC50 ratio (Oryctolagus cuniculus [6]) | Structure (SMILES) | Inhibition (Oryctolagus cuniculus [1]) | Inhibition (Oryctolagus cuniculus [5]) | Inhibition (Oryctolagus cuniculus [7]) | Inhibition (Oryctolagus cuniculus [8])
> 30 µM | 42 µM | > 100 µM | – | COc1ccc(CCNCCC2CNc3ccccc3O2)cc1OC (centres undefined) | 26% | 25% | – | –
30 µM | 12.6 µM | 8.4 µM | 1.5 | COc1ccc(CCNCCCC2CN(C(=O)c3ccccc3)c3ccccc3O2)cc1OC (centres undefined) | – | – | – | –
> 30 µM | 13.3 µM | 7.3 µM | 1.8 | COc1ccc(CCNCCC2CN(S(=O)(=O)c3cccc4cnccc34)c3ccccc3O2)cc1OC (centres undefined) | 23% | – | – | –
> 30 µM | – | – | – | COc1ccc(CCNCC2CNc3ccccc3O2)cc1OC (centres undefined) | 26% | – | – | –
12.3 µM | 10.1 µM | 4.4 µM | 2.3 | COc1ccc(CCNCCC2CN(Cc3ccccc3)c3ccccc3O2)cc1OC (centres undefined) | – | – | – | –
> 30 µM | 32.6 µM | 7.9 µM | 4.1 | COc1ccc(CCN(C)CCC2CN(Cc3ccccc3)c3ccccc3O2)cc1OC (centres undefined) | 37% | – | – | –
> 30 µM | 14.6 µM | 2.2 µM | 7.3 | COc1ccc(CCN(C)CCCC2Oc3cc4c(cc3NC2=O)OCCO4)cc1OC (centres undefined) | 0% | – | – | –
> 30 µM | 1.4 µM | 23.1 µM | 0.06 | CN1CC(CN2CCN(c3ccc(F)cc3)CC2)Oc2ccccc21 (centres undefined) | 32% | – | – | –
> 30 µM | 93.3 µM | 17.6 µM | 5.3 | Fc1ccc(C(OCCNCC2CN(Cc3ccccc3)c3ccccc3O2)c2ccc(F)cc2)cc1 (centres undefined) | 5% | – | – | –
> 30 µM | 0.43 µM | 45.3 µM | 0.009 | O=C1Nc2cc3c(cc2OC1CCCN1CCN(c2ccc(F)cc2)CC1)OCCO3 (centres undefined) | 22% | – | – | –
> 30 µM | 2.8 µM | 19 µM | 0.15 | O=C(c1ccccc1)N1CC(CCCN2CCN(c3ccc(F)cc3)CC2)Oc2ccccc21 (centres undefined) | 8% | – | – | –
> 30 µM | 1.6 µM | 24.7 µM | 0.07 | Fc1ccc(N2CCN(CC3CNc4ccccc4O3)CC2)cc1 (centres undefined) | 9% | – | – | –
> 30 µM | 11.4 µM | 9.4 µM | 1.2 | COc1ccc(CCNCC2CN(Cc3ccccc3)c3ccccc3O2)cc1OC (centres undefined) | 48% | – | – | –
13.9 µM | 43.1 µM | 8.6 µM | 5 | COc1ccc(CCNCCCCC2CN(Cc3ccccc3)c3ccccc3O2)cc1OC (centres undefined) | – | – | – | –
> 30 µM | 100 µM | ≥ 100 µM | >=1 | COc1ccc(CCN(CCCC2Oc3cc4c(cc3NC2=O)OCCO4)Cc2ccccc2)cc1OC (centres undefined) | 0% | – | 47% | 41%
> 30 µM | – | 76.5 µM | 0.06 | Fc1ccc(N2CCN(CCCC3CN(Cc4ccccc4)c4ccccc4O3)CC2)cc1 (centres undefined) | 0% | – | – | –
26.3 µM | – | 74.8 µM | – | Fc1ccc(C(OCCNCC2CNc3ccccc3O2)c2ccc(F)cc2)cc1 (centres undefined) | – | – | – | –
> 30 µM | 83.7 µM | 8.3 µM | 10.1 | COc1ccc(CCNCCC2CN(S(=O)(=O)c3cccc4ccccc34)c3ccccc3O2)cc1OC (centres undefined) | 46% | – | – | –
> 30 µM | > 100 µM | > 100 µM | – | Fc1ccc(C(OCCNCCCC2CN(Cc3ccccc3)c3ccccc3O2)c2ccc(F)cc2)cc1 (centres undefined) | 5% | – | 12% | 26%
11.8 µM | 21.6 µM | 10.2 µM | 2.1 | COc1ccc(CCNCCCC2CN(Cc3ccccc3)c3ccccc3O2)cc1OC (centres undefined) | – | – | – | –
> 30 µM | – | – | – | CN(CCOC(c1ccc(F)cc1)c1ccc(F)cc1)CC1CNc2ccccc2O1 (centres undefined) | 23% | – | – | –
> 30 µM | 20.9 µM | 57.4 µM | 0.36 | COc1ccc(CCNCC2CN(C)c3ccccc3O2)cc1OC (centres undefined) | 46% | – | – | –
> 30 µM | 3.2 µM | 11 µM | 0.29 | Fc1ccc(N2CCN(CCCC3CNc4ccccc4O3)CC2)cc1 (centres undefined) | 22% | – | – | –
> 30 µM | 14.2 µM | > 100 µM | – | COc1ccc(CCNCCCC2Oc3cc4c(cc3NC2=O)OCCO4)cc1OC (centres undefined) | 0% | – | – | 38%
> 30 µM | 100 µM | > 100 µM | – | COc1ccc(CCNCCCC2CNc3ccccc3O2)cc1OC (centres undefined) | 16% | – | 49% | 30%
30 µM | 33.7 µM | 15.1 µM | 2.2 | COc1ccc(CCNCCC2CN(Cc3ccc(OC)c(OC)c3)c3ccccc3O2)cc1OC (centres undefined) | 57% | – | – | –
> 30 µM | 10.9 µM | 52.4 µM | 0.21 | Fc1ccc(N2CCN(CC3CN(Cc4ccccc4)c4ccccc4O3)CC2)cc1 (centres undefined) | 2% | – | – | –
21.8 µM | 11.8 µM | 44.7 µM | 0.26 | COc1ccc(CCNCCC2CN(C)c3ccccc3O2)cc1OC (centres undefined) | – | – | – | –
